Results reported in ChEMBL document CHEMBL4052792, “3-Hydroxykynurenine, a Tryptophan Metabolite Generated during the Infection, Is Active Against Trypanosoma cruzi” (ACS Med Chem Lett, 2017).

Assays:
Trypanosoma cruzi [1] = test: Trypanocidal activity against Trypanosoma cruzi Tulahuen trypomastigotes infected in mouse whole blood assessed as increase in parasite death at 0.2 uM by trypan blue assay; type: functional; conditions: TDE = time-dependent effect
Trypanosoma cruzi [2] = test: Trypanocidal activity against Trypanosoma cruzi Tulahuen trypomastigotes assessed as reduction in parasites after 72 hrs by trypan blue assay; type: functional
Outline: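 Bloodstream trypomastigotes were incubated at 37 °C in culture medium alone or with increasing doses for 24, 48 and 72 h. Parasite death was scored as percentage by trypan blue exclusion. Results are means ± SD of three independent experiments.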

Trypanosoma cruzi [3] = test: Induction of mitochondrial membrane depolarization in Trypanosoma cruzi Tulahuen trypomastigotes at 0.2 uM after 24 hrs by Rh123/propidium iodide staining-based flow cytometric analysis (reference value: 3.25 +/- 1.66%); type: functional
Outline: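 Trypomastigotes were treated with 3-HK for 24 h at 37 °C, then incubated with PI plus Rh123. Rh123 fluorescence was read by flow cytometry in PI-negative (live) parasites. The depolarized fraction was taken as the low-fluorescence M2 population. Index of variation = (treated median − control median)/control median. Three experiments were run.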

Trypanosoma cruzi [4] = test: Trypanocidal activity against Trypanosoma cruzi Tulahuen amastigotes infected in BALB/C mouse bone marrow derived macrophages assessed as parasite infected macrophages at 20 uM treated for 24 hrs followed by compound washout measured after 48 hrs by immunofluorescence assay (reference value: 26.84 +/- 7.81%); type: functional
[5] = Induction of apoptosis in BALB/C mouse BMDM assessed as cells with hypodiploid DNA content at 8000 uM after 24 hrs by FITC/propidium iodide staining based flow cytometric analysis (reference value: 29.9%); type: functional
Enterococcus faecalis = test: Antimicrobial activity against vancomycin-resistant Enterococcus faecalis NCTC12201 after 8 hrs; type: functional; conditions: NCTC12201, 8 h
Candida albicans = test: Antimicrobial activity against Candida albicans ATCC10231 after 10 to 20 hrs; type: functional
Trypanosoma cruzi [6] = test: Trypanocidal activity against Trypanosoma cruzi Tulahuen amastigotes infected in BALB/C mouse bone marrow derived macrophages assessed as reduction in endocytic index at 0.2 uM after 72 hrs by immunofluorescence assay relative to control; type: functional
Trypanosoma cruzi [7] = test: Trypanocidal activity against Trypanosoma cruzi Tulahuen trypomastigotes infected in BALB/C mouse bone marrow derived macrophages assessed as induction of cell lysis at trypomastigote stage after 24 hrs

SMILES: Nc1c(O)cccc1C(=O)C[C@H](N)C(=O)O
- Activity (Trypanosoma cruzi [1]): Tde
- IC50 (Trypanosoma cruzi [2]): 20 to 200 µM
- Activity (Trypanosoma cruzi [3]): 3.88%
- Activity (Trypanosoma cruzi [4]): 8.63%
- Activity [5]: 29.9%
- IC50 (Enterococcus faecalis): 30 to 137 µM
- IC50 (Candida albicans): 30 to 137 µM
- inhibition at 0.2 µM (Trypanosoma cruzi [6]): 68%
- IC50 (Trypanosoma cruzi [7]): 1200 µM
